Results on eight compounds are retold here after ChEMBL document CHEMBL4715832, “Isoquinoline-based biaryls as a robust scaffold for microtubule inhibitors” (Eur J Med Chem, 2020).

One data set is filed under the species Homo sapiens. As to the kind of experiment: Inhibition of porcine tubulin polymerization at 16 uM preincubated for 10 mins followed by GTP addition by turbidimetric method. Summed up:
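Purified porcine brain tubulin (99% purity) pre-incubated 10 min at 37 °C with compound at 16 µM in buffer containing 3% DMSO and 10% glycerol. Polymerisation started at time zero by adding GTP to 1 mM. Absorbance at 340 nm followed over time at 37 °C as the turbidity read-out.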

Data set [1] has as its system HeLa. Put plainly: Antiproliferative activity against human HeLa cells assessed as reduction in cell growth after 48 hrs by resazurin dye based fluorescence assay. The format is functional. The procedure, abridged:
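HeLa cells grown in DMEM with 10% FCS and penicillin/streptomycin, 37 °C, 5% CO2. Seeded 5,000 cells/well, treated 24 h later with DMSO 1% final, then incubated 48 h. Resazurin reduction to resorufin measured over 3 h at 37 °C by fluorescence (ex 544/em 590 nm). Normalised to cosolvent control (100%) and cell-free wells (0%). Means of at least three independent experiments.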
(In general: Alamar Blue is a resazurin reagent that responds to reducing activity.)

In data set [2] the test system is HeLa. Put plainly: Induction of microtubule network depolymerization in human HeLa cells after 24 hrs by immunofluorescence staining based confocal microscopic analysis. The format is cell-based. The procedure, abridged:
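HeLa cells seeded on glass coverslips (50,000 cells/well), allowed to adhere 18 h, then treated 24 h. Fixed with 0.5% glutaraldehyde, quenched with 0.1% NaBH4, blocked with PBS + 10% FCS. Stained with rabbit anti-alpha-tubulin (1:400, 1 h), then Alexa Fluor 488 anti-rabbit secondary, with DAPI nuclear counterstain. Imaged by confocal microscopy, including z-stack projections.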

For data set [3], the system named is HeLa. As to the kind of experiment: Induction of microtubule network depolymerization in human HeLa cells assessed as induction of mitotic arrest at 120 nM after 24 hrs by immunofluorescence staining based confocal microscopic analysis. The format is cell-based. Summed up:
(§1)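 HeLa cells on glass coverslips (50,000/well), adhered 18 h, then treated 24 h (DMSO 1% final). Fixed with 0.5% glutaraldehyde, quenched with 0.1% NaBH4, blocked in PBS + 10% FCS. Stained with rabbit anti-alpha-tubulin (1:400, 1 h) and Alexa 488 goat anti-rabbit secondary, with DAPI nuclear counterstain. Imaged by confocal microscopy with z-stack projections.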

In a further data set the test system is HL-60. Put plainly: Antiproliferative activity against human HL-60 cells assessed as reduction in cell growth after 24 hrs by MTT assay. The format is functional, cell-based. To be noted: HL-60, 24 h. The procedure, abridged:
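HL-60 cells grown in RPMI 1640 with 10% FCS, no antibiotics, 37 °C, 5% CO2. Seeded 9,000 cells/well, treated 24 h later with DMSO cosolvent at 1% final. After 24 h, MTT 0.5 mg/mL for 2 h, absorbance read. Normalised to cosolvent control (100%) and Triton X-100-treated cells (0%). Means of at least three independent experiments.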
In general terms: Formazan colour is commonly taken as a measure of viable cells.

Data set [4] is described as follows: Toxicity in Balb/c mouse at 25 mg/kg, iv administered at 48 hrs interval for 3 times. To be noted: in vivo. It is filed as organism-based. The procedure, abridged: (§2)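 Male and female Balb/c mice dosed 3 times at 48 h intervals with 25 mg/kg of the phosphate prodrug, by the route named, and monitored for tolerability.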
A short description of data set [5]: Toxicity in Balb/c mouse at 25 mg/kg, ip administered at 48 hrs interval for 3 times. The format is organism-based. To be noted: in vivo. Summed up: as §2
The nature of data set [6]: Toxicity in iv dosed Balb/c mouse. It is filed as organism-based. To be noted: in vivo. Summed up:
(§3)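 Single-administration dose escalation in male and female Balb/c mice, given i.p. or i.v., to find the maximal tolerated dose of the phosphate prodrug.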

Data set [7] is described as follows: Solubility of compound in aqueous buffer. It is filed as physicochemical.
Data set [8] can be described thus: Toxicity in ip dosed Balb/c mouse. The format is organism-based. To be noted: in vivo. Summed up:
as §3

Data set [9] deals with HeLa. As to the kind of experiment: Induction of microtubule network depolymerization in human HeLa cells assessed as appearance of defective chromosome alignment at 120 nM after 24 hrs by immunofluorescence staining based confocal microscopic analysis. It is filed as cell-based. The procedure, abridged: as §1
The subject of data set [10] is HeLa. As to the kind of experiment: Induction of microtubule network depolymerization in human HeLa cells assessed as appearance of defective spindles at 120 nM after 24 hrs by immunofluorescence staining based confocal microscopic analysis. It is filed as cell-based. The procedure, abridged: as §1
For data set [11], the system named is HeLa. As to the kind of experiment: Inhibition of tubulin polymerization in human HeLa cells harboring EB3-YFP plasmid assessed as disappearance of […] comet at 10 uM after 2 mins by microscopic analysis. The format is cell-based. The procedure, abridged: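 HeLa cells (12,000/well) transiently transfected 24 h after seeding with EB3-YFP plasmid, imaged 24 h later by spinning-disc confocal at 37 °C, 5% CO2 (514 nm, 300 ms exposure, 45 frames/min). Five reference frames taken, compound added, 2 min incubation, then 5 more frames. EB3 comets counted by maxima detection; 7 cells from three independent trials.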

Data set [12] deals with HeLa. As to the kind of experiment: Cell cycle arrest in human HeLa cells assessed as accumulation at G2/M phase at 500 nM measured after 24 hrs by propidium iodide staining based flow cytometry. It is filed as functional. The procedure, abridged: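 HeLa cells seeded 50,000/well, treated 24 h; collected, stained with 2 mg/mL propidium iodide at 4 °C for 30 min, analysed by flow cytometry (30,000 cells per condition); cells assigned to sub-G1, G1, S and G2/M by DNA content (PI signal). DMSO cosolvent 1% final.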
On the technique in general: In flow cytometry, cells or beads pass a laser one at a time.

For data set [13], the system named is HeLa. As to the kind of experiment: Induction of microtubule network depolymerization in human HeLa cells assessed as accumulation of rounded cells at 120 nM after 24 hrs by immunofluorescence staining based confocal microscopic analysis. It is filed as cell-based. The procedure, abridged:
as §1

Activity calls are given as the source filed them. The calls are words filed in the database; no cut-off is given here.

As usually defined, the EC50 is the concentration needed to bring the measured effect to its halfway point. For orientation: solubility means how much of the substance goes into solution per volume. A lower solubility goes with a poorly soluble substance.

With `COc1cc2c(c(OC)c1OC)-c1ccc(OC)c(=O)cc1[C@@H](NC(C)=O)CC2`, in the data set listed under Homo sapiens, the inhibition entry is “Active”.

With `COc1cc(-c2nccc3c(OC)c(OC)c(OC)cc23)ccc1O`, the EC50 with HeLa [1] stood at 50000 nM.

For `COc1ccc2ccnc(-c3cc(OC)c(OC)c(OC)c3)c2c1`, in the data set on HeLa [1], the Activity result was “Dose-dependent effect” and the EC50 is 180 nM. Besides, the Activity entry with HeLa [2] is “Dose-dependent effect”.

Consider `COc1cc2c(-c3cc(OC)c(OC)c(OC)c3)nccc2cc1OP(=O)([O-])[O-].[Na+].[Na+]`, for which the result in the data set with HeLa [3], with HeLa [9], in the data set on HeLa [10], in the data set on HeLa [12] and in the data set on HeLa [13] was Active. The values for the EC50 in the data set on HL-60 and in the data set on HeLa [1] were 570 nM and 170 nM, respectively. Further, the Activity entry with HeLa [1] was “Dose-dependent effect”; in data set [4] it was “Non-Toxic”; in [5], “Non-Toxic”; in the data set on HeLa [2] it was “Dose-dependent effect”. The values for the MTD in data set [6] and in [8] were 50 mg/kg and 32 mg/kg, respectively. This compound also registered a solubility in data set [7] of over 10 mM. Further, in the data set with HeLa [11], the inhibition result is “Active”.

Turning to `COc1ccc(-c2nccc3c(OC)c(OC)c(OC)cc23)c(C(=O)O)c1`, the EC50 with HeLa [1] is over 100000 nM.

Take `COc1ccc(C(=O)c2nccc3c(OC)c(OC)c(OC)cc23)cc1`: the EC50 in the data set on HeLa [1] is over 80000 nM.

As for `COc1ccc2cc[n+](C)c(-c3cc(OC)c(OC)c(OC)c3)c2c1`, the EC50 in the data set on HeLa [1] is over 30000 nM. Moreover, the outcome with HeLa [2] was inactive.

Consider `COC(=O)Nc1nc2cc(C(=O)c3cccs3)ccc2[nH]1` [NOCODAZOLE], for which the EC50 with HeLa [1] was determined as 40 nM.
